The text below walks through data of ChEMBL document CHEMBL1138429, “Novel carbazole derivatives as NPY Y1 antagonists” (Bioorg Med Chem Lett, 2007).

Series [1] addresses T1, Neuropeptide Y receptor type 1 (Homo sapiens, UniProt P25929).
T1 sequence (P25929 whole entry): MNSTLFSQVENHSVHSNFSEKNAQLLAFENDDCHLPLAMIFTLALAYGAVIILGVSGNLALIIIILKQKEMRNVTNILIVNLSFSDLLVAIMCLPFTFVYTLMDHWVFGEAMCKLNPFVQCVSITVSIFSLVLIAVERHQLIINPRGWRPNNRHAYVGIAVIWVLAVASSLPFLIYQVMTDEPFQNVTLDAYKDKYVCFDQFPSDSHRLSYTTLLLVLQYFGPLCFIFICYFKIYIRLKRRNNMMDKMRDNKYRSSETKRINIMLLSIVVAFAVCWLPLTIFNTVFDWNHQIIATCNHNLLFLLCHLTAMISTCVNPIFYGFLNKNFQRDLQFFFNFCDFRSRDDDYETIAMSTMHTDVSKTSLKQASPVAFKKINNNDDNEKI
The experiment in a line: Displacement of [125]peptide YY from human recombinant Y1 receptor expressed in CHO cells. In kind it is cell-based.

Series [2] can be described thus: Oral bioavailability in Sprague-Dawley rat at 5 mg/kg, po. In kind it is ADME, organism-based. To be noted: in vivo. The essentials:
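Male Sprague–Dawley rats received 5 mg/kg orally as a methocel suspension. F was calculated from the normalised AUC against the iv (1 mg/kg) dose.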

Series [3] is described as follows: Ratio of drug level in […] plasma in Sprague-Dawley rat at 1 mg/kg, iv after 5 mins. The format is ADME, organism-based. Details: dose 1 mg/kg, route intravenous. A digest of the protocol: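 Brain penetration was assessed in male Sprague–Dawley rats dosed iv at 1 mg/kg in DMSO/PEG400/H2O 5:50:45 solution. The partition ratio was measured 5 min after dosing.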

A short description of series [4]: Plasma clearance in Sprague-Dawley rat at 1 mg/kg, iv. The format is ADME, organism-based. Details: dose 1 mg/kg, route intravenous. The essentials:
(§1)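 Male Sprague–Dawley rats given 1 mg/kg iv as a solution in DMSO/PEG400/H2O 5:50:45. Clearance, half-life, volume of distribution and AUC were derived from the post-dose profile.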

The nature of series [5]: Half life in Sprague-Dawley rat at 1 mg/kg, iv. In kind it is ADME, organism-based. On the set-up: dose 1 mg/kg, route intravenous. To be noted: in vivo. The essentials:
as §1

Series [6] in a line: Ratio of drug level in […] plasma in Sprague-Dawley rat at 1 mg/kg, iv after 5 mins. The note with it: in vivo.

Turning to `CN1CCN(C(=O)c2cc(Oc3ccc(Cl)cc3)c3c(c2)c2ccccc2n3C[C@@H]2CCN(C)C[C@@H]2F)CC1`, in series [1], the IC50 came out at 0.028 µM. This molecule yielded a bioavailability in series [2] of 19%. For the same molecule, the blood plasma ratio at 5 min in series [3] is 4.2. This molecule also showed a clearance in series [4] of 15 mL/min/kg. For the same molecule, in series [5], the half-life is 11 h.
As to `O=C(c1cc(Oc2ccc(Cl)cc2)c2c(c1)c1ccccc1n2C[C@@H]1CCNC[C@@H]1F)N1CCC(O)CC1`, the IC50 in series [1] is 7.76 µM.
Regarding `CN1CCN(C(=O)c2cc(Oc3ccc(Cl)cc3)c3c(c2)c2ccccc2n3C[C@@H]2CCN(C)C[C@H]2F)CC1`, the concentration for half-maximal inhibition (IC50) in series [1] was 0.095 µM. Further, the blood plasma ratio at 5 min in series [3] amounted to 8.2.
`CN1CCN(C(=O)c2cc(Oc3ccc(Cl)cc3)c3c(c2)c2ccccc2n3CC2CCCNC2)CC1` (stereo unspecified): the half-maximal inhibitory concentration (IC50) in series [1] worked out at 0.107 µM.
Still for that read-out and setting: the value for `O=C(c1cc(Oc2ccc(Cl)cc2)c2c(c1)c1ccccc1n2C[C@@H]1CCNC[C@H]1F)N1CCN(C2CC2)CC1` was 0.871 µM; that for `CN(C)C1CCN(C(=O)c2cc(Oc3ccc(Cl)cc3)c3c(c2)c2ccccc2n3C[C@@H]2CCNC[C@H]2F)C1` (stereo partly specified) was 0.467 µM; that for `CN1CCN(C(=O)c2cc(Oc3ccc(Cl)cc3)c3c(c2)c2ccccc2n3CC2CCN(CC(=O)N(C)C)CC2)CC1` was 0.014 µM.
Still for that read-out and setting: the value for `CN1CCN(C(=O)c2cc(Oc3ccc(Cl)cc3)c3c(c2)c2ccccc2n3CCCN2CCCCC2)CC1` was 0.05 µM; that for `O=C(c1cc(Oc2ccc(Cl)cc2)c2c(c1)c1ccccc1n2C[C@@H]1CCNC[C@@H]1F)N1CCN(CC(F)(F)F)CC1` was 9.77 µM; that for `O=C(c1cc(Oc2ccc(Cl)cc2)c2c(c1)c1ccccc1n2C[C@@H]1CCNC[C@@H]1F)N1CCc2nc[nH]c2C1` was 2.88 µM.
On the same count and under the same terms, the same measure for `CN1CCCC1CCNC(=O)c1cc(Oc2ccc(Cl)cc2)c2c(c1)c1ccccc1n2C[C@@H]1CCNC[C@H]1F` (stereo partly specified): 1.86 µM; for `CN(C)CCN(C)C(=O)c1cc(Oc2ccc(Cl)cc2)c2c(c1)c1ccccc1n2C[C@@H]1CCNC[C@H]1F`: 0.191 µM; for `CN(C)C(=O)c1cc(Oc2ccc(Cl)cc2)c2c(c1)c1ccccc1n2C[C@@H]1CCNC[C@H]1F`: 12 µM.
Take `CN1CCN(C(=O)c2cc(Oc3ccc(Cl)cc3)c3c(c2)c2ccccc2n3C[C@@H]2CCNC[C@@H]2F)CC1`: the half-maximal inhibitory concentration (IC50) in series [1] came to 0.051 µM.
Take `O=C(c1cc(Oc2ccc(Cl)cc2)c2c(c1)c1ccccc1n2C[C@@H]1CCNC[C@@H]1F)N1CCn2ccnc2C1`: the IC50 in series [1] worked out at 1.91 µM.
Take `CN1CCN(C(=O)c2cc(Oc3ccc(Cl)cc3)c3c(c2)c2ccccc2n3C[C@@H]2CCNC[C@H]2F)CC1`: the IC50 in series [1] was 0.053 µM.
Take `CN1CCC(Cn2c3ccccc3c3cc(C(=O)N4CCN(C)CC4)cc(Oc4ccc(Cl)cc4)c32)CC1`: the IC50 in series [1] came to 0.011 µM. In series [3], the blood plasma ratio at 5 min came to 0.8.
Take `CN1CCN(C(=O)c2cc(Oc3ccc(Cl)cc3)c3c(c2)c2ccccc2n3C[C@@H]2CCN(C3CC3)C[C@@H]2F)CC1`: in series [1], the IC50 amounted to 0.186 µM.
As for `CN(C)CCNC(=O)c1cc(Oc2ccc(Cl)cc2)c2c(c1)c1ccccc1n2C[C@@H]1CCNC[C@H]1F`, in series [1], the concentration for half-maximal inhibition (IC50) worked out at 0.05 µM.
The same measure, in the same setting: the same measure for `O=C(c1cc(Oc2ccc(Cl)cc2)c2c(c1)c1ccccc1n2C[C@@H]1CCNC[C@@H]1F)N1CCN(CCO)CC1`: 0.832 µM.
For `CN1CCN(C(=O)c2cc(Oc3ccc(Cl)cc3)c3c(c2)c2ccccc2n3CC2CCNCC2)CC1`, in series [1], the half-inhibitory concentration (IC50) came to 0.016 µM. Besides, the bioavailability in series [2] stood at 0%. In series [6], the Ratio came to 0.12.
For `CCN1CCCC1CNC(=O)c1cc(Oc2ccc(Cl)cc2)c2c(c1)c1ccccc1n2C[C@@H]1CCNC[C@H]1F` (stereo partly specified), the IC50 in series [1] amounted to 0.263 µM.
The same measure, in the same setting: the value for `CN1CCN(C(=O)c2cc(Oc3ccc(Cl)cc3)c3c(c2)c2ccccc2n3CC2=C(F)CNCC2)CC1` was 0.043 µM.
